Experimental data taken from ChEMBL document CHEMBL1122306, “2-(Hydroxyphenyl)indoles: a new class of mammary tumor inhibiting compounds” (1983).
Where “and” joins values, the source holds several entries; their conditions need not be identical. Equal values may be shown once.

Columns and labels:
Rattus norvegicus [1] = assay: New tumor development in DMBA-induced hormone dependent mammary carcinoma in rats at 18 mg/kg; type: functional
Outline: (§1)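 Sprague-Dawley rats bearing established DMBA-induced mammary carcinomas that arose 5–10 weeks after DMBA. Dosed sc as one daily dose Monday to Thursday and a double dose on Friday. Controls got vehicle alone. Tumor area was followed over treatment.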

[2] = biological target: T1, Estrogen receptor (Mus musculus) (UniProt O08537+P19785); assay: Estrogenic activity in mouse uterotrophic assay at 0.2 ug as uterus dry weight (mg)/body weight (g) *100; type: functional, tissue-based
T1 sequence (O08537 whole entry, looked up): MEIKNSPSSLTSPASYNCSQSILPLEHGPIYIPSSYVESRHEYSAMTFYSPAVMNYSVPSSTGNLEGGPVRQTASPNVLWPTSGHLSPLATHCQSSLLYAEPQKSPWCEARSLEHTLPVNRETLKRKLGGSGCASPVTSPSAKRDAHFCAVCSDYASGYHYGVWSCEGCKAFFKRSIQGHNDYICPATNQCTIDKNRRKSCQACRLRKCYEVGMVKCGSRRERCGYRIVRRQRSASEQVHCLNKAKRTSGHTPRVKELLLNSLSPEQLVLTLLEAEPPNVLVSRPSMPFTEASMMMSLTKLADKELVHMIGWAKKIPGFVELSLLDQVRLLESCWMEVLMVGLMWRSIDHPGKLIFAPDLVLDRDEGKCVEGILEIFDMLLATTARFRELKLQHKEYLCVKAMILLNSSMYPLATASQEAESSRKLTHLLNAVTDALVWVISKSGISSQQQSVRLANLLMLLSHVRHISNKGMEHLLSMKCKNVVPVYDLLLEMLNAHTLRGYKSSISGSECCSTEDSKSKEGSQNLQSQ
T1 sequence (P19785 whole entry, looked up): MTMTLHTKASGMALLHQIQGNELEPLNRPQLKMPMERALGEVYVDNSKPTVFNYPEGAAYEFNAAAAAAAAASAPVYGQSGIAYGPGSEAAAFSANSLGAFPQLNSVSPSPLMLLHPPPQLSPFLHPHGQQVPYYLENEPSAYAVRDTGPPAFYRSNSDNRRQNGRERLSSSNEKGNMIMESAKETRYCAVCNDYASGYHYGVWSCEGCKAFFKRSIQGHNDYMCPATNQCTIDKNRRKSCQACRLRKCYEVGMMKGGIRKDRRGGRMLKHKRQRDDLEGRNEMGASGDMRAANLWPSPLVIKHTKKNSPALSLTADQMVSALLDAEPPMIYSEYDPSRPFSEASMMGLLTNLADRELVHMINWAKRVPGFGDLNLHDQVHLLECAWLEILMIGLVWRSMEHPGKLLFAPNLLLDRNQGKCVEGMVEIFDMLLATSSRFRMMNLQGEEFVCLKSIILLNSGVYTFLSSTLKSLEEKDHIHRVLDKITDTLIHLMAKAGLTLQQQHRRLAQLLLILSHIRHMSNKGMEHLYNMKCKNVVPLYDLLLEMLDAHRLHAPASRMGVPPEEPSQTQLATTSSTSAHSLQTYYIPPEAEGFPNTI
Outline: (§2)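 Mouse uterotrophic test with the compound alone given sc on 3 consecutive days (dose per animal). Uterus dry weight (mg)/body weight (g) × 100 was measured 24 h after the last injection, as mean ± SD of 10 animals. Significance by Wilcoxon–Mann–Whitney U test.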

MDA-MB-231 [3] = assay: (§3) Inhibition of [3H]thymidine incorporation into hormone independent MDA-MB 231 human breast cancer cells at 1x10E-6M; type: functional
Outline: (§4)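 MDA-MB 231 cells grown in McCoy 5a with 10% newborn calf serum and gentamycin. Replicate plates were switched to 5% serum 1 h before the run. Compounds were added in Me2SO (final 0.1%). Read-out was [3H]thymidine incorporation into TCA-precipitable material.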

[4] = biological target: T1, Estrogen receptor (Mus musculus); assay: Percent inhibition in anti-uterotrophic assay in mice at 1 ug; type: functional
Outline: (§5)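 Mice dosed sc on 3 consecutive days (dose per animal), together with […] estrone per animal per day. Uterus dry weight (mg)/body weight (g) × 100 was taken 24 h after the last injection, as mean ± SD of 10 animals. Significance by Wilcoxon–Mann–Whitney U test.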

Rattus norvegicus [5] = assay: New tumor development in DMBA-induced hormone dependent mammary carcinoma in rats at 6 mg/kg; type: functional; outline: as §1
[6] = biological target: T1, Estrogen receptor (Mus musculus); assay: Percent inhibition in anti-uterotrophic assay in mice at 0.2 ug; type: functional; details: in the assay text read “at 5 ug” for “at 0.2 ug”; outline: as §5
[7] = biological target: T1, Estrogen receptor (Mus musculus); assay: Anti-estrogenic activity in mouse uterotrophic assay at 25 ug as uterus dry weight (mg)/body weight (g) *100; type: functional, tissue-based; outline: as §5
[8] = biological target: T1, Estrogen receptor (Mus musculus); assay: Anti-estrogenic activity in mouse uterotrophic assay at 1 ug as uterus dry weight (mg)/body weight (g) *100; type: functional, tissue-based; outline: as §5
[9] = biological target: T1, Estrogen receptor (Mus musculus); assay: Anti-estrogenic activity in mouse uterotrophic assay at 5 ug as uterus dry weight (mg)/body weight (g) *100; type: functional, tissue-based; outline: as §5
[10] = biological target: T1, Estrogen receptor (Mus musculus); assay: Anti-estrogenic activity in mouse uterotrophic assay at 0.2 ug as uterus dry weight (mg)/body weight (g) *100; type: functional, tissue-based; details: in the assay text read “at 5 ug” for “at 0.2 ug”; outline: as §5
[11] = biological target: T1, Estrogen receptor (Mus musculus); assay: Percent inhibition in anti-uterotrophic assay in mice at 25 ug; type: functional; outline: as §5
Rattus norvegicus [12] = assay: Initial DMBA-induced hormone dependent mammary carcinoma tumors in rats at 18 mg/kg; type: functional; outline: as §1
Rattus norvegicus [13] = assay: Progressive DMBA-induced hormone dependent mammary carcinoma tumors in rats at 2 mg/kg in 9 animals; type: functional; outline: as §1
MDA-MB-231 [14] = assay: Growth inhibition of hormone independent MDA-MB 231 human breast cancer cells at 1x10E-5 M
Rattus norvegicus [15] = assay: Partial remission in DMBA-induced hormone dependent mammary carcinoma tumor bearing rats at 2 mg/kg in 9 animals; type: functional; outline: as §1
Rattus norvegicus [16] = assay: Initial DMBA-induced hormone dependent mammary carcinoma tumors in rats at 6 mg/kg; type: functional; outline: as §1
Rattus norvegicus [17] = assay: Percent complete remission of DMBA-induced hormone dependent mammary carcinoma in rats at 2 mg/kg in 9 animals; type: functional; outline: as §1
MDA-MB-231 [18] = assay: Inhibition of [3H]thymidine incorporation into hormone independent MDA-MB 231 human breast cancer cells at 1*10^-5 M; type: functional; outline: as §4
MDA-MB-231 [19] = assay: (§6) Inhibition of [3H]thymidine incorporation into hormone independent MDA-MB 231 human breast cancer cells at 2x10E-6M; type: functional; outline: as §4
Rattus norvegicus [20] = assay: Initial DMBA-induced hormone dependent mammary carcinoma tumors in rats at 2 mg/kg; type: functional; outline: as §1
[21] = biological target: T1, Estrogen receptor (Mus musculus); assay: Anti-estrogenic activity in mouse uterotrophic assay at 0.04 ug as uterus dry weight (mg)/body weight (g) *100; type: functional, tissue-based; details: in the assay text read “at 1 ug” for “at 0.04 ug”; outline: as §5
[22] = biological target: T1, Estrogen receptor (Mus musculus); assay: Estrogenic activity in mouse uterotrophic assay at 0.04 ug as uterus dry weight (mg)/body weight (g) *100; type: functional, tissue-based; outline: as §2
[23] = biological target: T1, Estrogen receptor (Mus musculus); assay: Estrogenic activity in mouse uterotrophic assay at 125 ug as uterus dry weight (mg)/body weight (g) *100; type: functional, tissue-based; outline: as §2
[24] = biological target: T1, Estrogen receptor (Mus musculus); assay: Percent inhibition in anti-uterotrophic assay in mice at 5 ug; type: functional; outline: as §5
MDA-MB-231 [25] = assay: as §3; type: functional; outline: as §4; remark: listed apart in the source
[26] = biological target: T1, Estrogen receptor (Mus musculus); assay: Estrogenic activity in mouse uterotrophic assay at 25 ug as uterus dry weight (mg)/body weight (g) *100; type: functional, tissue-based; outline: as §2
MDA-MB-231 [27] = assay: Inhibition of [3H]-thymidine incorporation into hormone independent MDA-MB 231 human breast cancer cells at 5x10E-6M; type: functional; outline: as §4
Rattus norvegicus [28] = assay: New tumor development in DMBA-induced hormone dependent mammary carcinoma in rats at 2 mg/kg; type: functional; outline: as §1
MDA-MB-231 [29] = assay: Inhibition of [3H]thymidine incorporation into hormone independent MDA-MB 231 human breast cancer cells at 5x10E-6M; type: functional; outline: as §4
[30] = biological target: T1, Estrogen receptor (Mus musculus); assay: Estrogenic activity in mouse uterotrophic assay at 1 ug as uterus dry weight (mg)/body weight (g) *100; type: functional, tissue-based; outline: as §2
Rattus norvegicus [31] = assay: Change in body weight of DMBA-induced hormone dependent mammary carcinoma tumor bearing rats at 2 mg/kg after 7 day therapy in 9 animals; type: functional
MDA-MB-231 [32] = assay: Growth inhibition of hormone independent MDA-MB 231 human breast cancer cells at 5x10E-6M
[33] = biological target: T1, Estrogen receptor (Mus musculus); assay: Percent inhibition in anti-uterotrophic assay in mice at 0.04 ug; type: functional; details: in the assay text read “at 1 ug” for “at 0.04 ug”; outline: as §5
MDA-MB-231 [34] = assay: Inhibition of [3H]thymidine incorporation into hormone independent MDA-MB 231 human breast cancer cells at 1x10E-5 M; type: functional; outline: as §4
[35] = biological target: T1, Estrogen receptor (Mus musculus); assay: Estrogenic activity in mouse uterotrophic assay at 5 ug as uterus dry weight (mg)/body weight (g) *100; type: functional, tissue-based; outline: as §2
MDA-MB-231 [36] = assay: as §6; type: functional; outline: as §4; remark: listed apart in the source
Rattus norvegicus [37] = assay: Change in tumor area DMBA-induced hormone dependent mammary carcinoma tumor bearing rats at 2 mg/kg after 28 day therapy in 9 animals
Rattus norvegicus [38] = assay: Static unchanged DMBA-induced hormone dependent mammary carcinoma tumors in rats at 2 mg/kg in 9 animals; type: functional; outline: as §1
[39] = biological target: T1, Estrogen receptor (Mus musculus); assay: Anti-estrogenic activity in mouse uterotrophic assay at 625 ug as uterus dry weight (mg)/body weight (g) *100; type: functional, tissue-based; outline: as §5
[40] = biological target: T1, Estrogen receptor (Mus musculus); assay: Percent inhibition in anti-uterotrophic assay in mice at 125 ug; type: functional; outline: as §5
Rattus norvegicus [41] = assay: Change in tumor area DMBA-induced hormone dependent mammary carcinoma tumor bearing rats at 2 mg/kg after 7 day therapy in 9 animals; type: functional; details: in the assay text read “28 day” for “7 day”; outline: as §1
[42] = biological target: T1, Estrogen receptor (Mus musculus); assay: Percent inhibition in anti-uterotrophic assay in mice at 625 ug; type: functional; outline: as §5
[43] = biological target: T1, Estrogen receptor (Mus musculus); assay: Estrogenic activity in mouse uterotrophic assay at 625 ug as uterus dry weight (mg)/body weight (g) *100; type: functional, tissue-based; outline: as §2
[44] = biological target: T1, Estrogen receptor (Mus musculus); assay: Anti-estrogenic activity in mouse uterotrophic assay at 125 ug as uterus dry weight (mg)/body weight (g) *100; type: functional, tissue-based; outline: as §5

CCn1c(-c2c(Cl)cc(O)cc2Cl)cc2c(Cl)cc(O)cc21
New tumors (Rattus norvegicus [1]): 5 | Effect [2]: 21.7 | T/C (MDA-MB-231 [3]): 98% | inhibition [4]: -7% | New tumors (Rattus norvegicus [5]): 4 | inhibition [6]: 2% | Effect [7]: 39.3 | Effect [8]: 48.7 | Effect [9]: 46.3 | Effect [10]: 46.3 | inhibition [11]: 25% | No. of tumors (Rattus norvegicus [12]): 20 | Progressive tumors (Rattus norvegicus [13]; 2 mg/kg): 24% and 15% and 16% | T/C (MDA-MB-231 [14]): 25% | Partial remission (Rattus norvegicus [15]; 2 mg/kg): 14% and 15% and 24% | No. of tumors (Rattus norvegicus [16]): 22 | Complete remission (Rattus norvegicus [17]; 2 mg/kg): 43% and 62% and 56% | T/C (MDA-MB-231 [18]): 16% | T/C (MDA-MB-231 [19]): 88% | No. of tumors (Rattus norvegicus [20]): 22 | Effect [21]: 48.7 | Effect [22]: 19.8 | Effect [23]: 40.6 | inhibition [24]: 2% | Cell no./dish x10E3 (MDA-MB-231 [25]): 40.2 cpm/dish x10E3 | Cell no./dish x10E5 (MDA-MB-231 [25]): 11.35 | T/C (MDA-MB-231 [25]): 106% | Effect [26]: 45.8 | Cell no./dish x10E5 (MDA-MB-231 [27]): 5.44 | New tumors (Rattus norvegicus [28]): 15 | T/C (MDA-MB-231 [29]): 14% | [3H]thymidine incorporation (MDA-MB-231 [29]): 5.8 cpm/dish x10E3 | Effect [30]: 21.5 | Change (Rattus norvegicus [31]; 2 mg/kg): 2% and 1% and 0% | T/C (MDA-MB-231 [32]): 51% | inhibition [33]: -7% | Cell no./dish x10E3 (MDA-MB-231 [34]): 6.6 cpm/dish x10E3 | Cell no./dish x10E5 (MDA-MB-231 [34]): 2.71 | Effect [35]: 22.2 | Cell no./dish x10E3 (MDA-MB-231 [36]): 36.2 cpm/dish x10E3 | Cell no./dish x10E5 (MDA-MB-231 [36]): 9.38 | T/C (MDA-MB-231 [36]): 88%

CCCn1c(-c2c(Cl)cc(O)cc2Cl)cc2c(Cl)cc(O)cc21
New tumors (Rattus norvegicus [5]): 9 | Change (Rattus norvegicus [37]): 57% | Progressive tumors (Rattus norvegicus [13]): 23% | Partial remission (Rattus norvegicus [15]): 19% | No. of tumors (Rattus norvegicus [16]): 17 | Static remission (Rattus norvegicus [38]): 50% | Complete remission (Rattus norvegicus [17]): 8% | Change (Rattus norvegicus [31]): 0%

Cn1c(-c2c(Cl)cc(O)cc2Cl)cc2c(Cl)cc(O)cc21
Effect [39]: 39.6 | T/C (MDA-MB-231 [3]): 88% | inhibition [4]: -6% | New tumors (Rattus norvegicus [5]): 24 | inhibition [40]: 30% | Effect [7]: 42.7 | Effect [8]: 48.5 | Effect [9]: 45.4 | Change (Rattus norvegicus [41]): 24% | inhibition [11]: 14% | inhibition [42]: 24% | Progressive tumors (Rattus norvegicus [13]): 28% | T/C (MDA-MB-231 [14]): 38% | Partial remission (Rattus norvegicus [15]): 28% | No. of tumors (Rattus norvegicus [16]): 19 | Static remission (Rattus norvegicus [38]): 25% | Complete remission (Rattus norvegicus [17]): 19% | Effect [43]: 40.1 | T/C (MDA-MB-231 [18]): 5% | Effect [23]: 34.4 | inhibition [24]: 5% | Effect [44]: 37.7 | Cell no./dish x10E3 (MDA-MB-231 [25]): 36.4 cpm/dish x10E3 | Cell no./dish x10E5 (MDA-MB-231 [25]): 10.12 | T/C (MDA-MB-231 [25]): 95% | Effect [26]: 26 | Effect [30]: 16 | Change (Rattus norvegicus [31]): -2% | Cell no./dish x10E3 (MDA-MB-231 [34]): 2.2 cpm/dish x10E3 | Cell no./dish x10E5 (MDA-MB-231 [34]): 4.12 | Effect [35]: 18.2
